Laboratory results from paper PMC6420060 (ACS applied materials & interfaces, 2018).

Tests used:
Type in all cases: physicochemical
[1] = Permeation into trapped giant unilamellar vesicles measured by FCS; conditions: 20 nM; for permeation into individual GUVs: 20% POPS
Procedure, shortened: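 POPC/POPS (4:1) GUVs, sucrose inside and glucose outside, ± 10 μM Ru complex for about 45 min. Held in BSA-coated microfluidic hydrodynamic traps with valves pressurised to 2 bar. 20 nM calcein in hosting buffer flushed in, valves reopened, static or under flow. After 30 min, FCS used a 488 nm laser at 60 μW. Curves fitted with a triplet term and corrected for buffer background. Permeation taken as N inside versus outside per vesicle.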

[2] = ζ-Potential of GUVs after incubation with Ru; conditions: GUVs containing 1 M sucrose measured in 1 M glucose, Zetasizer Nano ZSP
[3] = GUV size after incorporation of Ru; conditions: all samples pooled
Procedure, shortened: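 GUVs (POPC:POPS 4:1) made by emulsion transfer: 1 M sucrose/140 mM KCl/10 mM HEPES pH 7.4 inside, 1 M glucose/140 mM NaCl/10 mM HEPES outside. Incubated with 10 μM (final) Ru complex, typically 45 min, ± 200 μM (final) potassium ferricyanide. Imaged under a 60× water-immersion objective. Diameter taken at the z-plane of largest size, averaged over x and y. All vesicles pooled into histograms.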

Row | permeation into individual GUVs ([1]; with Ru(C17)2^2+, sub-20 μm vesicle diameters) | permeation into individual GUVs under flow ([1]; without Ru(C17)2^2+, nominal flow rates of 2, 5, 8, and 11 μL/min, larger vesicles (above 20 μm)) | permeation into individual GUVs ([1]; without Ru(C17)2^2+, vesicle diameter 20 μm) | permeation into individual GUVs ([1]; without Ru(C17)2^2+, vesicle diameter down to 10 μm) | ζ-potential of GUVs after incubation with Ru(C17)2^2+ ([2]; start of the period, pure GUVs with 20% POPS −90.8 ± 3.3 mV) | ζ-potential of GUVs after incubation with Ru(C17)2^2+ ([2]; up to 9 h after incubation) | vesicle diameter with Ru(C17)2^2+ and addition of potassium ferricyanide [3] | vesicle diameter upon incorporation of Ru(C17)2^2+ ([3]; 23.0 ± 6.6 without Ru(C17)2^2+) | Molecule
1 | below 30% | below 10% | below 10% | 60% | – | – | – | – | O=C(O)CN(CC(=O)O)Cc1cc2c(cc1O)Oc1cc(O)c(CN(CC(=O)O)CC(=O)O)cc1C21OC(=O)c2ccccc21 [calcein]
2 | – | – | – | – | −11.7 ± 4.8 mV | −18.5 ± 2.6 mV | 15.8 ± 3.8 µm | 17.9 ± 4.8 nm | dihepta-decylated tris(bipyridine)ruthenium(II) complex [Ru(C17)2^2+]
